Among the data in ChEMBL document CHEMBL1177665, “Discovery of potent and orally active tricyclic-based FBPase inhibitors” (Bioorg Med Chem, 2010) are IC50 and Activity values, retold here.

Experiment [1] has as its target T1, Fructose-1,6-bisphosphatase 1 (Homo sapiens, UniProt P09467).
T1 sequence (P09467 whole entry): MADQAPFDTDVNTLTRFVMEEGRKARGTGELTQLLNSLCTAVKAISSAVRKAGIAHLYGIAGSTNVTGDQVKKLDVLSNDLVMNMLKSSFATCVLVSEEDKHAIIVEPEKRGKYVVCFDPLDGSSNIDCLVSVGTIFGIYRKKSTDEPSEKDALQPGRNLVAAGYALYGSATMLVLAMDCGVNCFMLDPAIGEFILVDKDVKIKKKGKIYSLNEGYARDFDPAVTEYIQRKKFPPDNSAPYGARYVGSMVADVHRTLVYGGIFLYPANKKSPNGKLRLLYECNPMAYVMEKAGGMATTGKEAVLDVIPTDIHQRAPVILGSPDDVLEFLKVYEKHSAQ
Briefly: Inhibition of human FBase.

The nature of experiment [2]: Inhibition of monkey FBase. Details: species or system Macaca mulatta.
Experiment [3] in a line: Antidiabetic activity in monkey hepatocytes assessed as inhibition of glucose production after 4 hrs. It counts as functional, cell-based. The conditions noted are these: Macaca mulatta, Hepatocyte. An outline of the steps:
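Monkey hepatocytes in phosphate buffered saline with 25 mM sodium bicarbonate, 25 mM HEPES, 1% BSA; compound preincubation only 2 min, then washed out and cells incubated 4 h with 10 mM lactate plus 1 mM pyruvate. Medium glucose measured by Glucose CII-test; IC50 reported as mean SD (n = 7).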

The subject of experiment [4] is Cynomolgus monkey. In words: Antidiabetic activity in cynomolgus monkey assessed as decrease in blood glucose level at 20 mg/kg, po after 4 hrs. Particulars: Macaca fascicularis. The arrangement: dose 20 mg/kg. In kind it is functional, organism-based. An outline of the steps: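 Overnight-fasted cynomolgus monkeys (n = 7, 5–8 years old) dosed orally at 20 mg/kg in vehicle (50% PEG 400, 0.5% MC, 0.5% Tween 80) or vehicle alone; crossover in same animals with at least 2-week washout. Blood drawn predose and 1–12 h post-dose; plasma glucose read on i-STAT 300F analyser; mean S.E.M., paired t-test versus vehicle.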

Molecules are shown by their SMILES. The source made the active and inactive calls. The calls are words filed in the database; no cut-off is given here. Some results are limits rather than exact numbers.

Take `Cc1cc(OCP(=O)(N[C@@H](C)C(=O)OC(C)C)N[C@@H](C)C(=O)OC(C)C)c2c(c1C)Cc1scnc1-2`: the results for the IC50 in experiment [1], in experiment [2] and in experiment [3] were 0.01 µM, 0.034 µM and 9 µM, respectively.

Regarding `CCOC(=O)[C@H](C)NP(=O)(COc1ccc(C(=O)NCC(C)(C)C)c2c1-c1ncsc1C2)N[C@@H](C)C(=O)OCC`, the IC50 was 0.011 µM in experiment [1], 0.031 µM in experiment [2] and more than 100 µM in experiment [3].

Turning to `CCOC(=O)CNP(=O)(COc1cc(C)c(C)c2c1-c1ncsc1C2)NCC(=O)OCC`, the IC50 in experiment [1] came to 0.01 µM; in experiment [2] it was 0.034 µM; in experiment [3], 9.4 µM.

With `CCOC(=O)[C@H](C)NP(=O)(COc1ccc(C)c2c1-c1ncsc1C2)N[C@@H](C)C(=O)OCC`, the IC50 came to 0.008 µM in experiment [1], 0.024 µM in experiment [2] and 7.4 µM in experiment [3].

As for `CCOC(=O)[C@H](C)NP(=O)(COc1ccc(C(N)=O)c2c1-c1ncsc1C2)N[C@@H](C)C(=O)OCC`, the half-inhibitory concentration (IC50) came out at 0.001 µM in experiment [1], 0.022 µM in experiment [2] and 94 µM in experiment [3].

As to `CCOC(=O)[C@H](C)NP(=O)(COc1ccc(C(=O)NC)c2c1-c1ncsc1C2)N[C@@H](C)C(=O)OCC`, the IC50 in experiment [1] is 0.002 µM; in experiment [2], 0.019 µM; in experiment [3] it was more than 100 µM.

`CCOC(=O)[C@H](C)NP(=O)(COc1ccc(CC)c2c1-c1ncsc1C2)N[C@@H](C)C(=O)OCC`: the concentration for half-maximal inhibition (IC50) in experiment [1] amounted to 0.011 µM; in experiment [2], 0.023 µM; in experiment [3], 23 µM.

For `CCOC(=O)[C@H](C)NP(=O)(COc1cc(C)c(C)c2c1-c1ncsc1C2)N[C@@H](C)C(=O)OCC`, the outcome in experiment [4] was Active. The results for the IC50 in experiment [1], in experiment [2] and in experiment [3] were 0.01 µM, 0.034 µM and 6.8 µM, respectively.

Consider `CCOC(=O)[C@H](C)NP(=O)(N[C@@H](C)C(=O)OCC)c1ccc(-c2nc(N)sc2CC(C)C)o1`, for which the IC50 in experiment [1] was determined as 0.01 µM; in experiment [2], 0.03 µM; in experiment [3], 10 µM.
